Measured values: ChEMBL document CHEMBL1687745 (Antimicrob Agents Chemother, 2009)
≈ marks a conversion by molar mass, not a printed value. Calls of active or inactive are those of the source. The rule behind the calls is not given here.

What was measured:
Bacillus anthracis [1] = assay: Antimicrobial activity against Bacillus anthracis Sterne spores by broth microdilution method; assay type: functional
Bacillus anthracis [2] = assay: Antimicrobial activity against Bacillus anthracis Sterne vegetative cells by broth microdilution method; assay type: functional
Bacillus subtilis [3] = assay: Inhibition of DNA synthesis in Bacillus subtilis BD54 at 5 X MIC by [3H]thymidine incorporation assay; assay type: functional, organism-based
Method in brief: (§1)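 Precursors were [methyl-3H]thymidine (DNA), [5-3H]uridine (RNA), L-[4,5-3H]leucine (protein) and N-acetyl-D-[1-3H]glucosamine (cell wall). Samples taken over time, precipitated with equal volume of ice-cold 20% TCA, filtered on glass fibre, and counted. cpm plotted against time.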

Bacillus subtilis [4] = assay: Inhibition of RNA synthesis in Bacillus subtilis BD54 at 5 X MIC by [5-3H]uridine incorporation assay; assay type: functional; method in brief: as §1
Bacillus subtilis [5] = assay: Inhibition of protein synthesis in Bacillus subtilis BD54 at 5 X MIC by L-[4,5-3H]leucine incorporation assay; assay type: functional, organism-based; method in brief: as §1
Bacillus subtilis [6] = assay: Inhibition of cell wall synthesis in Bacillus subtilis BD54 at 5 X MIC by N-acetyl-D-[1-3H] glucosamine incorporation assay; assay type: functional; method in brief: as §1

Compound | MIC (Bacillus anthracis [1]) | MIC (Bacillus anthracis [2]) | further results
C(/C=C/c1cc2cc(C3=NCCN3)ccc2o1)=C\c1cc2cc(C3=NCCN3)ccc2o1 | 9.9 µg/mL (≈ 23.4 µM) | 19.8 µg/mL (≈ 46.9 µM) | 
N=C(N)c1ccc(-n2cc3cc(C(=N)N)ccc3n2)cc1 | > 14 µg/mL | > 14 µg/mL | 
C(=C\c1nc2ccccc2[nH]1)/c1nc2ccccc2[nH]1 | > 10 µg/mL | > 10 µg/mL | 
N=C(N)c1ccc2[nH]c(/C=C/c3cc4ccc(C(=N)N)cc4o3)cc2c1 | 8 µg/mL (≈ 23.3 µM) | > 17 µg/mL | 
N=C(N)c1ccc2cc(/C=C/c3cc4ccc(C(=N)N)cc4o3)[nH]c2c1 | 2.1 µg/mL (≈ 6.12 µM) | 4.2 µg/mL (≈ 12.2 µM) | 
c1cc(-c2[nH]c3cc(C4=NCCN4)ccc3c2-c2cc3ccc(C4=NCCN4)cc3[nH]2)ccc1C1=NCCN1 | 24.9 µg/mL (≈ 48.6 µM) | 24.9 µg/mL (≈ 48.6 µM) | 
OCCn1c(/C=C/c2nc3ccccc3[nH]2)nc2ccccc21 | > 12 µg/mL | > 12 µg/mL | 
N=C(N)c1ccc2oc(/C=C/c3cc4cc(C(=N)N)ccc4s3)cc2c1 | 8.7 µg/mL (≈ 24.1 µM) | 17 µg/mL (≈ 47.2 µM) | 
N=C(N)c1ccc2oc(CCc3cc4cc(C(=N)N)ccc4o3)cc2c1 | > 17 µg/mL | > 17 µg/mL | 
N=C(N)Nc1ccc(-c2cc3cc(NC(=N)N)ccc3s2)cc1 | 15.9 µg/mL (≈ 49 µM) | > 16 µg/mL | 
N=C(N)c1ccc(/C=C/c2cc3ccc(C(=N)N)cc3[nH]2)cc1 | 7.5 µg/mL (≈ 24.7 µM) | 15 µg/mL (≈ 49.4 µM) | 
C(=C\c1cc2ccc(C3=NCCN3)cc2o1)/c1cc2ccc(C3=NCCN3)cc2[nH]1 | 4.7 µg/mL (≈ 11.9 µM) | 19 µg/mL (≈ 48 µM) | 
O=C(Nc1ccc(C2=NCCN2)cc1)c1cc2ccc(C3=NCCN3)cc2[nH]1 | 8.9 µg/mL (≈ 23.9 µM) | 17.8 µg/mL (≈ 47.8 µM) | 
CO[C@H]1/C=C/O[C@@]2(C)Oc3c(C)c(O)c4c(O)c(c(/C=N/N5CCN(C)CC5)c(O)c4c3C2=O)NC(=O)/C(C)=C\C=C\[C@H](C)[C@H](O)[C@@H](C)[C@@H](O)[C@@H](C)[C@H](OC(C)=O)[C@@H]1C |  |  | inhibition (Bacillus subtilis [3]): Active; inhibition (Bacillus subtilis [4]): Active; inhibition (Bacillus subtilis [5]): Active; inhibition (Bacillus subtilis [6]): Active
Nc1ccc(C2=Cc3ccc(N)cc3S2(=O)=O)cc1 | > 11 µg/mL | > 11 µg/mL | 
c1cc(-c2nc3cc(-c4nc5ccc(C6=NCCN6)cc5[nH]4)ccc3[nH]2)ccc1C1=NCCN1 | 1.4 µg/mL (≈ 3.14 µM) | 22.3 µg/mL (≈ 49.9 µM) | 
N=C(N)c1ccc(-n2nc3ccc(C(=N)N)cc3n2)cc1 | > 14 µg/mL | > 14 µg/mL | 
N=C(N)c1ccc(-c2[nH]c3cc(C(=N)N)ccc3c2N)cc1 | > 15 µg/mL | > 15 µg/mL | 
N=C(N)c1ccc2cc(/C=C/c3cc4ccc(C(=N)N)cc4o3)oc2c1 | 8.3 µg/mL (≈ 24.1 µM) | 17 µg/mL (≈ 49.4 µM) | 
N/C(=N\O)c1ccc2oc(/C=C/c3cc4cc(/C(N)=N/O)ccc4o3)cc2c1 | > 23 µg/mL | > 23 µg/mL | 

Compound | MIC (Bacillus anthracis [1]) | MIC (Bacillus anthracis [2]) | further results
c1cc2cc(-c3cc4ccc(C5=NCCN5)cc4[nH]3)[nH]c2cc1C1=NCCN1 | 0.6 µg/mL (≈ 1.63 µM) | 1.1 µg/mL (≈ 2.99 µM) | 
Cc1c(/C=C/c2cc3cc(C(=N)N)ccc3o2)oc2cc(C(=N)N)ccc12 | > 17 µg/mL | > 17 µg/mL | 
N=C(N)c1ccc(-c2[nH]c3cc(C(=N)N)ccc3c2-c2ccccc2)cc1 | 9 µg/mL (≈ 25.5 µM) | 17 µg/mL (≈ 48.1 µM) | 
C(=C\c1cc2cc(C3=NCCN3)ccc2[nH]1)/c1ccc(C2=NCCN2)cc1 | > 17 µg/mL | > 17 µg/mL | 
C(=C\c1cc2ccc(C3=NCCN3)cc2[nH]1)/c1ccc2cc(C3=NCCN3)[nH]c2c1 | 9.3 µg/mL (≈ 23.6 µM) | 18.7 µg/mL (≈ 47.4 µM) | 
C(=C\c1cc2ccc(C3=NCCN3)cc2o1)/c1cc2cc(C3=NCCN3)ccc2[nH]1 | 19 µg/mL (≈ 48 µM) | > 19 µg/mL | 
N=C(N)c1ccc2cc(C(=N)N)[nH]c2c1 | > 11 µg/mL | > 11 µg/mL | 
N=C(N)c1ccc(/C=C/c2cc3cc(C(=N)N)ccc3[nH]2)cc1 | 15 µg/mL (≈ 49.4 µM) | > 15 µg/mL | 
O=C(N[C@H](CO)[C@H](O)c1ccc([N+](=O)[O-])cc1)C(Cl)Cl |  |  | inhibition (Bacillus subtilis [3]): Active; inhibition (Bacillus subtilis [4]): Active; inhibition (Bacillus subtilis [5]): Active; inhibition (Bacillus subtilis [6]): Active
N=C(N)c1ccc2oc(CCc3cc4ccc(C(=N)N)cc4[nH]3)cc2c1 | 8.4 µg/mL (≈ 24.3 µM) | 8.4 µg/mL (≈ 24.3 µM) | 
O=C(Nc1ccc(C2=NCCN2)cc1)c1cc2ccc(C3=NCCN3)cc2o1 | > 18 µg/mL | > 18 µg/mL | 
N=C(N)c1ccc2oc(/C=C/c3cc4ccc(C(=N)N)cc4o3)cc2c1 | > 17 µg/mL | > 17 µg/mL | 
Cc1c(/C=C/c2oc3ccc(C(=N)N)cc3c2C)oc2cc(C(=N)N)ccc12 | > 18 µg/mL | > 18 µg/mL | 
N=C(N)c1ccc(-c2cc3ccc(C(=N)N)cc3s2)cc1 | > 19 µg/mL | > 19 µg/mL | 
C(=C\c1cc2ccc(C3=NCCN3)cc2[nH]1)/c1ccc(C2=NCCN2)cc1 | 8.6 µg/mL (≈ 24.2 µM) | > 17 µg/mL | 
Cc1cc(N)c2cc(NC(=O)Nc3ccc4nc(C)cc(N)c4c3)ccc2n1 [AMINOQUINURIDE] | 4.5 µg/mL (≈ 12.1 µM) | 17.8 µg/mL (≈ 47.8 µM) | 
C(=C\c1cc2ccc(C3=NCCN3)cc2[nH]1)/c1ccc(Oc2ccc(C3=NCCN3)cc2)cc1 | 2.6 µg/mL (≈ 5.81 µM) | 2.6 µg/mL (≈ 5.81 µM) | 
N=C(N)c1ccc(NC(=O)c2cc3ccc(C(=N)N)cc3o2)cc1 | > 16 µg/mL | > 16 µg/mL | 
N=C(N)c1ccc(-c2ccc(-c3ccc(C(=N)N)cc3)s2)cc1 | 16 µg/mL (≈ 49.9 µM) | > 16 µg/mL | 
N=C(N)c1ccc2[nH]c(/C=C/c3nc4cc(C(=N)N)ccc4[nH]3)nc2c1 | > 17 µg/mL | > 17 µg/mL | 

Compound | MIC (Bacillus anthracis [1]) | MIC (Bacillus anthracis [2]) | further results
O=C(Nc1ccc(C2=NCCN2)cc1)c1cc2cc(C3=NCCN3)ccc2o1 | 18 µg/mL (≈ 48.2 µM) | > 18 µg/mL | 
N=C(N)c1ccc(Oc2ccc(-c3cc4ccc(C(=N)N)cc4[nH]3)cc2)cc1 | 4 µg/mL (≈ 10.8 µM) | 4 µg/mL (≈ 10.8 µM) | 
c1cc(-c2cc3cc(C4=NCCN4)ccc3s2)ccc1C1=NCCN1 | > 17 µg/mL | > 17 µg/mL | 
C(=C\c1cc2ccc(C3=NCCN3)cc2o1)/c1cc2ccc(C3=NCCN3)cc2o1 | 19 µg/mL (≈ 47.9 µM) | 19 µg/mL (≈ 47.9 µM) | 
C(=C\c1cc2cc(C3=NCCN3)ccc2s1)/c1ccc(C2=NCCN2)cc1 | 17.8 µg/mL (≈ 47.8 µM) | 17.8 µg/mL (≈ 47.8 µM) | 
N=C(N)N/N=C/c1ccc2cc(-c3ccc(/C=N/N=C(N)N)cc3)sc2c1 | 4.5 µg/mL (≈ 11.9 µM) | 18 µg/mL (≈ 47.6 µM) | 
C(=C\c1cc2cc(C3=NCCN3)ccc2o1)/c1ccc(C2=NCCN2)cc1 | 17.2 µg/mL (≈ 48.3 µM) | 17.2 µg/mL (≈ 48.3 µM) | 
C(=C\c1cc2cc(C3=NCCN3)ccc2o1)/c1cc2cc(C3=NCCN3)ccc2[nH]1 | 19 µg/mL (≈ 48 µM) | > 19 µg/mL | 
Cc1cc2nc(/C=C/c3nc4cc(C)c(C)cc4[nH]3)[nH]c2cc1C | > 13 µg/mL | > 13 µg/mL | 
N=C(N)c1ccc(-c2cc(-c3ccc(C(=N)N)cc3)on2)cc1 | > 15 µg/mL | > 15 µg/mL | 
C(=C\c1cc2cc(C3=NCCN3)ccc2o1)/c1cc2cc(C3=NCCN3)ccc2o1 | > 19 µg/mL | > 19 µg/mL | 
c1cc(-c2cc3ccc(C4=NCCN4)cc3[nH]2)ccc1C1=NCCN1 | > 16 µg/mL | > 16 µg/mL | 
C(/C=C/c1cc2cc(C3=NCCN3)ccc2o1)=C\c1ccc(C2=NCCN2)cc1 | 18.2 µg/mL (≈ 47.6 µM) | 18.2 µg/mL (≈ 47.6 µM) | 
N=C(N)c1ccc(-c2cc3cc(C(=N)N)ccc3s2)cc1 | > 15 µg/mL | > 15 µg/mL | 
N=C(N)c1ccc2oc(/C=C/C=C/c3cc4cc(C(=N)N)ccc4o3)cc2c1 | 2.2 µg/mL (≈ 5.94 µM) | 18 µg/mL (≈ 48.6 µM) | 
N=C(N)c1ccc(-c2nc3cc(C(=N)N)ccc3[nH]2)cc1 | > 14 µg/mL | > 14 µg/mL | 
N=C(N)c1ccc(/C=C/c2cc3cc(C(=N)N)ccc3o2)cc1 | > 15 µg/mL | > 15 µg/mL | 
N=C(N)c1ccc2oc(/C=C/C=C/C=C/c3cc4cc(C(=N)N)ccc4o3)cc2c1 | 2.3 µg/mL (≈ 5.8 µM) | 9.4 µg/mL (≈ 23.7 µM) | 
N=C(N)c1ccc(/C=C/C=C/c2cc3cc(C(=N)N)ccc3o2)cc1 | 8.1 µg/mL (≈ 24.5 µM) | 16.1 µg/mL (≈ 48.7 µM) | 
c1cc(-c2cc3ccc(C4=NCCN4)cc3s2)ccc1C1=NCCN1 | > 17 µg/mL | > 17 µg/mL | 
